# Experimental data reported in ChEMBL document CHEMBL1126926, “Nonprostanoid prostacyclin mimetics. 5. Structure-activity relationships associated with [3-[4-(4,5-diphenyl-2-oxazolyl)-5- oxazolyl]phenoxy]acetic acid” (J Med Chem, 1993).
# Key:
# Homo sapiens [1] = organism: Homo sapiens; test: (§1) In vitro inhibition of 5.86 uM ADP-induced human platelet aggregation in platelet rich plasma (PRP); type: functional
# How it was run: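 Human blood drawn into 1/10 volume 3.8% sodium citrate and spun 10 min at 140g to give platelet-rich plasma. Compound in DMSO added to PRP 3 min before 5.86 μM ADP. Aggregation read by Born turbidimetric aggregometry (Mustard modification) against vehicle controls over various concentrations. IC50 taken from dose-response curves, single determinations or mean of duplicates.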
# Homo sapiens [2] = organism: Homo sapiens; test: as §1; type: functional; remark: listed apart in the source
# Homo sapiens [3] = organism: Homo sapiens; test: Inhibitory concentration for displacing [3H]iloprost from human platelet membrane at 5.4 nM at 37 degree C
# Homo sapiens [4] = organism: Homo sapiens; test: Compound tested for percent inhibition against 5.86 uM ADP-induced human platelet aggregation in platelet rich plasma (PRP); type: functional
# How it was run: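 Citrated human PRP (blood spun 10 min at 140g) preincubated 3 min with compound in DMSO, then challenged with 5.86 μM ADP. Born aggregometry (Mustard modification), compared with vehicle controls. Value is percent inhibition at a single stated concentration, from a single experiment or mean of duplicates.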
smiles,measurement,setting,value
O=C(O)CCCCCCCCc1nc(-c2ccccc2)c(-c2ccccc2)o1,IC50,Homo sapiens [1],2500 nM
O=C(O)CCCCOc1ccccc1-c1nc(-c2ccccc2)c(-c2ccccc2)o1,IC50,Homo sapiens [1],> 75000 nM
O=C(O)CCCCCc1ocnc1-c1nc(-c2ccccc2)c(-c2ccccc2)o1,IC50,Homo sapiens [1],7200 nM
O=C(O)COc1cccc(-c2ocnc2-c2nc(-c3ccccc3)c(-c3ccccc3)o2)c1,IC50,Homo sapiens [2],27 nM
same,IC50,Homo sapiens [3],5.4 nM
O=C(O)COc1cccc(-c2ccccc2-c2nc(-c3ccccc3)c(-c3ccccc3)o2)c1,IC50,Homo sapiens [1],11100 nM
c1ccc(-c2nc(-c3ncoc3-c3cccc(OCc4nn[nH]n4)c3)oc2-c2ccccc2)cc1,IC50,Homo sapiens [1],130 nM
O=C(O)CCCCCCc1ocnc1-c1nc(-c2ccccc2)c(-c2ccccc2)o1,IC50,Homo sapiens [1],420 nM
N#CCOc1cccc(-c2ocnc2-c2nc(-c3ccccc3)c(-c3ccccc3)o2)c1,Inhibition,Homo sapiens [4],14%
same,IC50,Homo sapiens [1],> 76000 nM
O=C(O)COc1cccc(-c2ocnc2-c2nc(-c3ccccc3)c(-c3ccccc3)[nH]2)c1,IC50,Homo sapiens [1],30 nM
Cc1nc(-c2nc(-c3ccccc3)c(-c3ccccc3)o2)c(-c2cccc(OCC(=O)O)c2)o1,IC50,Homo sapiens [2],50 nM
same,IC50,Homo sapiens [3],36.6 nM
O=C(O)COc1cccc(-c2[nH]ncc2-c2nc(-c3ccccc3)c(-c3ccccc3)o2)c1,IC50,Homo sapiens [2],180 nM
O=C(O)COc1cccc(-c2ocnc2-c2onc(-c3ccccc3)c2-c2ccccc2)c1,Inhibition,Homo sapiens [4],36%
same,IC50,Homo sapiens [1],> 72000 nM
O=C(O)CCCc1ocnc1-c1nc(-c2ccccc2)c(-c2ccccc2)o1,Inhibition,Homo sapiens [4],44%
same,IC50,Homo sapiens [1],> 80000 nM
O=C(O)COc1cccc(/C=C\c2nc(-c3ccccc3)c(-c3ccccc3)o2)c1,IC50,Homo sapiens [3],6 nM
O=C(O)CCCOc1ccccc1-c1nc(-c2ccccc2)c(-c2ccccc2)o1,IC50,Homo sapiens [1],> 75000 nM
Cn1ncc(-c2nc(-c3ccccc3)c(-c3ccccc3)o2)c1-c1cccc(OCC(=O)O)c1,IC50,Homo sapiens [2],1060 nM
same,IC50,Homo sapiens [3],337 nM
O=C(O)COc1cccc(-c2ocnc2-c2nnc(-c3ccccc3)n2-c2ccccc2)c1,IC50,Homo sapiens [1],> 70000 nM
O=C(O)COc1ccc(-c2ocnc2-c2nc(-c3ccccc3)c(-c3ccccc3)o2)cc1,Inhibition,Homo sapiens [4],44%
same,IC50,Homo sapiens [1],> 73000 nM
O=C(O)CCCCc1ocnc1-c1nc(-c2ccccc2)c(-c2ccccc2)o1,IC50,Homo sapiens [1],15900 nM
Cn1cc(-c2nc(-c3ccccc3)c(-c3ccccc3)o2)c(-c2cccc(OCC(=O)O)c2)n1,IC50,Homo sapiens [2],650 nM
same,IC50,Homo sapiens [3],302 nM
O=C(O)CCCCCCCc1ocnc1-c1nc(-c2ccccc2)c(-c2ccccc2)o1,IC50,Homo sapiens [1],11600 nM
O=C(O)COc1cccc(-c2ocnc2-c2nc(-c3ccccc3)c(-c3ccccc3)s2)c1,IC50,Homo sapiens [1],150 nM
O=C(O)COc1cccc(-c2oc(-c3ccccc3)nc2-c2nc(-c3ccccc3)c(-c3ccccc3)o2)c1,Inhibition,Homo sapiens [4],36%
same,IC50,Homo sapiens [1],> 60000 nM
O=C(O)COc1cccc(-c2ncoc2-c2nc(-c3ccccc3)c(-c3ccccc3)o2)c1,IC50,Homo sapiens [1],160 nM
Cc1ccc(-c2nc(-c3ncoc3-c3cccc(OCC(=O)O)c3)oc2-c2ccc(C)cc2)cc1,IC50,Homo sapiens [1],100 nM
O=C(O)COc1cccc(-c2ocnc2-c2nc(-c3ccsc3)c(-c3ccsc3)o2)c1,IC50,Homo sapiens [1],450 nM
CCCCC[C@H](O)/C=C/[C@@H]1[C@H]2C/C(=C/CCCC(=O)O)O[C@H]2C[C@H]1O [EPOPROSTENOL],IC50,Homo sapiens [1],8 nM
CC#CCC(C)[C@H](O)/C=C/[C@@H]1[C@H]2C/C(=C/CCCC(=O)O)C[C@H]2C[C@H]1O (some centres not stated) [ILOPROST],IC50,Homo sapiens [3],47.7 nM
